Data published in ChEMBL document CHEMBL1781963, “Discovery of novel hepatoselective HMG-CoA reductase inhibitors for treating hypercholesterolemia: a bench-to-bedside case study on tissue selective drug distribution” (Bioorg Med Chem Lett, 2011).
Blank lines part the entries; values can stand above or below the molecule they belong to.

What was measured:
[1] = Cmax in human plasma at 10 mg administered qd for 14 days; type: ADME, organism-based; set-up: dose 10 mg
Homo sapiens [2] = test: Inhibition of HMG-CoA reductase in human assessed as decrease in AUC (0 to 24 hrs) of mevalonate level in plasma at 10 mg administered qd for 14 days relative to control; type: functional
[3] = Cmax in human plasma at 5 mg administered as single dose; type: ADME, organism-based; set-up: dose 5 mg
Summary of the method: (§1)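 Phase 1 single ascending oral dose in healthy volunteers, about 5–6 subjects per dose. Total plasma drug Cmax and AUC(0-∞) were measured. Free-drug exposures were derived using plasma protein binding.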

Homo sapiens [4] = test: Inhibition of HMG-CoA reductase in human assessed as decrease in AUC (0 to 24 hrs) of mevalonate level in plasma at 1 mg administered as single dose relative to control; type: functional
Plasma [5] = test: fCmax in human plasma at 80 mg administered as single dose; type: ADME, cell-free
Summary of the method: (§2)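 Phase 1 single ascending oral dose in healthy volunteers, with N per dose group. Total plasma Cmax and AUC(0-∞) were measured. Free-drug exposures were derived from these using plasma protein binding (human plasma fu measured at 0.5 μg/mL).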

Homo sapiens [6] = test: Inhibition of HMG-CoA reductase in human assessed as decrease in AUC (0 to 72 hrs) of mevalonate level in plasma at 80 mg administered as single dose relative to control; type: functional
Plasma [7] = test: fCmax in human plasma at 160 mg administered as single dose; type: ADME, cell-free; summary of the method: as §2
Homo sapiens [8] = test: Inhibition of HMG-CoA reductase in human assessed as decrease in AUC (0 to 24 hrs) of mevalonate level in plasma at 20 mg administered as single dose relative to control; type: functional
[9] = AUC (0 to infinity) in human plasma at 20 mg administered as single dose; type: ADME, cell-free; set-up: dose 20 mg, time infinity; summary of the method: as §1
[10] = Cmax in human plasma at 160 mg administered as single dose; type: ADME, organism-based; set-up: dose 160 mg; summary of the method: as §1
Plasma [11] = test: fAUC (0 to infinity) in human plasma at 160 mg administered as single dose; type: ADME, cell-free; summary of the method: as §2
Homo sapiens [12] = test: Inhibition of HMG-CoA reductase in human assessed as decrease in AUC (0 to 72 hrs) of mevalonate level in plasma at 160 mg administered as single dose relative to control; type: functional
[13] = Terminal half life in human plasma at 80 mg administered as single dose; type: ADME, cell-free; conditions: read-out: beta t1/2 (converted)
[14] = AUC (0 to infinity) in human plasma at 80 mg administered as single dose; type: ADME, cell-free; set-up: dose 80 mg, time infinity; summary of the method: as §1
Plasma [15] = test: fAUC (0 to infinity) in human plasma at 5 mg administered as single dose; type: ADME, cell-free; summary of the method: as §2
[16] = AUC (0 to infinity) in human plasma at 1 mg administered as single dose; type: ADME, cell-free; set-up: dose 1 mg, time infinity; summary of the method: as §1
[17] = Terminal half life in human plasma at 1 mg administered as single dose; type: ADME, cell-free; conditions: read-out: beta t1/2 (converted)
[18] = Terminal half life in human plasma at 160 mg administered as single dose; type: ADME, cell-free; conditions: read-out: beta t1/2 (converted)
[19] = AUC (0 to infinity) in human plasma at 5 mg administered as single dose; type: ADME, cell-free; set-up: dose 5 mg, time infinity; summary of the method: as §1
Homo sapiens [20] = test: Inhibition of HMG-CoA reductase in human assessed as decrease in AUC (0 to 72 hrs) of mevalonate level in plasma at 5 mg administered as single dose relative to control; type: functional
Plasma [21] = test: fAUC (0 to infinity) in human plasma at 1 mg administered as single dose; type: ADME, cell-free
Homo sapiens [22] = test: Inhibition of HMG-CoA reductase in human assessed as decrease in AUC (0 to 72 hrs) of mevalonate level in plasma at 1 mg administered as single dose relative to control; type: functional
Homo sapiens [23] = test: Inhibition of HMG-CoA reductase in human assessed as decrease in AUC (0 to 24 hrs) of mevalonate level in plasma at 80 mg administered as single dose relative to control; type: functional
Homo sapiens [24] = test: Inhibition of HMG-CoA reductase in human assessed as decrease in AUC (0 to 24 hrs) of mevalonate level in plasma at 240 mg administered as single dose relative to control; type: functional
Homo sapiens [25] = test: Inhibition of HMG-CoA reductase in human assessed as decrease in AUC (0 to 24 hrs) of mevalonate level in plasma at 120 mg administered as single dose relative to control; type: functional
[26] = Cmax in human plasma at 120 mg administered as single dose; type: ADME, organism-based; set-up: dose 120 mg; summary of the method: as §1
[27] = Terminal half life in human plasma at 120 mg administered as single dose; type: ADME, cell-free; conditions: read-out: beta t1/2 (converted)
[28] = Terminal half life in human plasma at 320 mg administered as single dose; type: ADME, cell-free; conditions: read-out: beta t1/2 (converted)
Homo sapiens [29] = test: Inhibition of HMG-CoA reductase in human assessed as decrease in AUC (0 to 72 hrs) of mevalonate level in plasma at 10 mg administered as single dose relative to control; type: functional
Plasma [30] = test: fAUC (0 to infinity) in human plasma at 120 mg administered as single dose; type: ADME, cell-free; summary of the method: as §2
Homo sapiens [31] = test: Inhibition of HMG-CoA reductase in human assessed as decrease in AUC (0 to 24 hrs) of mevalonate level in plasma at 320 mg administered as single dose relative to control; type: organism-based; conditions: in vivo
Plasma [32] = test: fCmax in human plasma at 320 mg administered as single dose; type: ADME, cell-free; summary of the method: as §2
Plasma [33] = test: fAUC (0 to infinity) in human plasma at 320 mg administered as single dose; type: ADME, cell-free; summary of the method: as §2
[34] = AUC (0 to infinity) in human plasma at 120 mg administered as single dose; type: ADME, cell-free; set-up: dose 120 mg, time infinity; summary of the method: as §1
[35] = AUC (0 to infinity) in human plasma at 240 mg administered as single dose; type: ADME, cell-free; set-up: dose 240 mg, time infinity; summary of the method: as §1
Plasma [36] = test: fCmax in human plasma at 3 mg administered as single dose; type: ADME, cell-free; summary of the method: as §2
Rattus norvegicus = test: Inhibition of HMG-CoA reductase in Sprague-Dawley rat assessed as reduction of mevalonate level in plasma at 10 mg/kg, po administered as single dose after 24 hrs relative to control; type: functional
Homo sapiens [37] = test: Inhibition of HMG-CoA reductase in human assessed as decrease in AUC (0 to 72 hrs) of mevalonate level in plasma at 120 mg administered as single dose relative to control; type: functional
[38] = Cmax in human plasma at 3 mg administered as single dose; type: ADME, organism-based; set-up: dose 3 mg; summary of the method: as §1
Plasma [39] = test: fCmax in human plasma at 240 mg administered as single dose; type: ADME, cell-free; summary of the method: as §2
Plasma [40] = test: fAUC (0 to infinity) in human plasma at 10 mg administered as single dose; type: ADME, cell-free; summary of the method: as §2
L6 = test: Inhibition of cholesterol synthesis in rat L6 cells assessed as reduction of [14C]-cholesterol level using [14C]-acetic acid preincubated for 3 hrs before addition of [14C]-acetic acid by scintillation counting; type: functional, cell-based
Summary of the method: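 Cholesterol synthesis inhibition measured in rat hepatocytes and rat myocyte cell line, giving IC50 for each. Mean ± SEM of n ≥ 2 independent determinations.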

Homo sapiens [41] = test: Inhibition of HMG-CoA reductase in human assessed as decrease in AUC (0 to 24 hrs) of mevalonate level in plasma at 10 mg administered as single dose relative to control; type: functional
Homo sapiens [42] = test: Inhibition of HMG-CoA reductase in human assessed as decrease in AUC (0 to 24 hrs) of mevalonate level in plasma at 3 mg administered as single dose relative to control; type: functional
[43] = Cmax in human plasma at 320 mg administered as single dose; type: ADME, organism-based; set-up: dose 320 mg; summary of the method: as §1

Cmax [1]: 4.58 ng/mL
Structure (SMILES): CC(C)c1nc(N(C)S(C)(=O)=O)nc(-c2ccc(F)cc2)c1/C=C/[C@@H](O)C[C@@H](O)CC(=O)O [ROSUVASTATIN]
inhibition (INH) (Homo sapiens [2]): 29.9%

Cmax [3]: 196 ng/mL
fCmax (Plasma [5]): 228 ng/mL
fCmax (Plasma [7]): 347 ng/mL
AUC(0-inf) [9]: 1930 ng·h/mL
Cmax [10]: 6810 ng/mL
fAUC (Plasma [11]): 1280 ng·h/mL
half-life [13]: 6.28 h
AUC(0-inf) [14]: 11800 ng·h/mL
fAUC (Plasma [15]): 22.1 ng·h/mL
AUC(0-inf) [16]: 78.5 ng·h/mL
half-life [17]: 2.55 h
half-life [18]: 8.87 h
AUC(0-inf) [19]: 434 ng·h/mL
fAUC (Plasma [21]): 4 ng·h/mL
Structure (SMILES): Cc1ccc(CNC(=O)c2nn(-c3ccc(F)cc3)c(CC[C@@H](O)C[C@@H](O)CC(=O)O)c2C(C)C)cc1
inhibition (INH) (Homo sapiens [4]): -16%
inhibition (INH) (Homo sapiens [6]): -29%
inhibition (INH) (Homo sapiens [8]): -34%
inhibition (INH) (Homo sapiens [12]): -24%
inhibition (INH) (Homo sapiens [20]): 3%
inhibition (INH) (Homo sapiens [22]): -8%
inhibition (INH) (Homo sapiens [23]): -65%

Cmax [26]: 3.31 ng/mL
half-life [27]: 3.07 h
half-life [28]: 7.36 h
fAUC (Plasma [30]): 3.63 ng·h/mL
inhibition (INH) (Homo sapiens [31]): -61%
fCmax (Plasma [32]): 12.8 ng/mL
fAUC (Plasma [33]): 10.4 ng·h/mL
AUC(0-inf) [34]: 12.5 ng·h/mL
AUC(0-inf) [35]: 27.2 ng·h/mL
fCmax (Plasma [36]): 0.016 ng/mL
Cmax [38]: 0.0552 ng/mL
fCmax (Plasma [39]): 2.69 ng/mL
fAUC (Plasma [40]): 0.786 ng·h/mL
Cmax [43]: 44.1 ng/mL
Structure (SMILES): O=C([O-])C[C@H](O)C[C@H](O)CCn1c(-c2ccc(F)cc2)nc(C(=O)NCc2cccc(F)c2)c1C1CC1.[Na+]
inhibition (INH) (Homo sapiens [24]): -56%
inhibition (INH) (Homo sapiens [25]): -46%
inhibition (INH) (Homo sapiens [29]): -13%
inhibition in vivo at 10 mg/kg (Rattus norvegicus): 47%
inhibition (INH) (Homo sapiens [37]): -17%
IC50 (L6): 444 nM
inhibition (INH) (Homo sapiens [41]): -25%
inhibition (INH) (Homo sapiens [42]): -5%
